Tn6 DDE FP: disrupts Tn6 cyclic peptide binding to fibrin D-Dimer-E complex; Fibrin DD(E) TRITC-Tn6 fluorescence polarization displacement; inhibition, % at 8.3 µM; 0.21% of 370,000 active; AID 720509;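 active = inhibition above a per-campaign cutoff: mean of compounds within control limits plus 3 SD, cut at about 15% in these data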;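 note: 0% = median of all compound wells on the plate and 100% = blocking peptide control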
Target sequence (P02675 whole entry, looked up): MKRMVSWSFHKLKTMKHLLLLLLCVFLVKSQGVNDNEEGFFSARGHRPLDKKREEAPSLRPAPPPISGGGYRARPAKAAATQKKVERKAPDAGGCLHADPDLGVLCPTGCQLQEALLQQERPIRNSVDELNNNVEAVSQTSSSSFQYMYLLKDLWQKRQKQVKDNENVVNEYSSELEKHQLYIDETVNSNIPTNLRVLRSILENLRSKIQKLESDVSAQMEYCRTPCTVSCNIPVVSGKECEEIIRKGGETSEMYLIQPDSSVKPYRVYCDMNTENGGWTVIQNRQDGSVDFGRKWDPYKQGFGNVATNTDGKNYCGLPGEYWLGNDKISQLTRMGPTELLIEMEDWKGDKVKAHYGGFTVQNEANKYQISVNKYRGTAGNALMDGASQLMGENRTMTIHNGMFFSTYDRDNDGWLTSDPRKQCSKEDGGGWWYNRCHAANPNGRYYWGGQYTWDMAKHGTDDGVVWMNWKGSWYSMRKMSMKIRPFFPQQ
ABCB1 block: inhibitors of human ABCB1 transporter, ABCG2 counter-screen | P08183 | CCRF-Adr cells, JC-1 efflux, flow cytometry | inhibition, % at 6.6 µM | 0.067% of 190,000 active; in the data active = inhibition above about 40%;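 note: 0% = vehicle and 100% = reference inhibitor; higher value means more JC-1 retained so stronger ABCB1 efflux block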
GRK2 aptamer HTS: blocks RNA aptamer binding to human GRK2 | inhibition of aptamer binding, % at 10 µM | AID 488847 | P25098 | 0.59% of 330,000 active | bead flow cytometry, FAM-aptamer displacement from GRK2;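 active = inhibition of aptamer binding above 40%, roughly 3 SD of noise, on plates passing a quality check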;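 note: median bead fluorescence of bound FAM aptamer so fluorescent compounds give negative values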
Tn7 DDE FP: disrupts Tn7 cyclic peptide binding to fibrin D-Dimer-E complex; P02675; FP displacement of FITC-Tn7 peptide from fibrin DD(E); 0% = median of compound wells per plate; inhibition, % at 8.3 µM; 0.13% of 370,000 active;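 active = inhibition above the mean of compounds falling within the control limits plus 3 SD of them, cut at about 14% in these data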;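 note: 0% = plate median of compound wells and 100% = 10 µM Aha-Tn7 peptide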
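Measure: % inhibition scaled between sample-field median and high-control FP; Test system: human fibrin DD(E); Quantity: 2 µM final DD(E) protein; Doses: one dose, 8.3 µM nominal; Schedule: compound with protein 10 min, then 3 h after probe, room temperature; Detection: fluorescence polarization; Medium: Tris buffer with calcium and detergent, pH 7.8.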
Insulin prom up: MIN6 insulin promoter up-regulation; MIN6 insulin promoter-GFP reporter, high-content imaging; active compounds read high; z-score at 5 µM; 0.3% of 190,000 active; AID 1625;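 active = z-score above 3 at 5 µM with at least 500 cells counted in the well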
ABCG2 block: blocks JC-1 efflux by human ABCG2 transporter. inhibition, % at 6.6 µM. IgMXP3 cells, flow cytometry. 0.1% of 190,000 active. AID 1325;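 active = inhibition above 80%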;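 note: 0% = DMSO and 100% = nicardipine control wells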
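Test system: ABCG2 IgMXP3 and barcoded ABCB1 CCRF-Adr cell mix; Schedule: cells with compound and JC-1, 10 min at 25 °C, rotating, no wash; Technique: flow cytometry of retained JC-1 fluorescence; Measure: % inhibition of efflux relative to nicardipine and DMSO; Controls: nicardipine high and DMSO low controls.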
DDE Tn6 FP ctr: counter-screen hit for Tn6 peptide-fibrin DD(E) binding disruption; shares compounds with Tn6 DDE FP; TRITC-Tn6 fluorescence polarization displacement; 0% = median of compound wells, not DMSO; inhibition, % at 8.3 µM; 2% of 680 active; AID 720621;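 active = inhibition above the mean of test compounds lying between the control limits plus 3 SD of those, cut at about 14% in these data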;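 note: 0% = median of compound wells and 100% = wells with Aha-Tn7 blocking peptide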
DDE Tn6 confirm: DD(E)-Tn6 binding inhibition, FP confirmation; 10% of 680 active; shares compounds with Tn6 DDE FP; inhibition, % at 8.3 µM; AID 720631; FP displacement of TRITC-Tn6 peptide from DD(E); 0% = per-plate median of test wells;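 active = inhibition above the mean of compounds lying within the control limits plus 3 SD, cut at about 16% in these data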;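 note: 100% = high control wells holding a competing inhibitor peptide at 10 µM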
* marks the source's active call; other numbers are inactive results; . = no result given. Shown are actives, neighbours in structure and some others; about 0.99% of the full set was active somewhere.

SMILES	Tn6 DDE FP	ABCB1 block	GRK2 aptamer HTS	Tn7 DDE FP	Insulin prom up	ABCG2 block	DDE Tn6 FP ctr	DDE Tn6 confirm
COc1ccc(S(=O)(=O)NCc2ccc3c(c2)OCO3)cc1OC	8	.	0	5	.	.	.	.
COCCCNc1nc2c(c(=O)[nH]c(=O)n2C)n1CC(O)COc1ccccc1C (centres undefined)	17*	0	3	5	-0.79	1	-1	0
O=C(Nc1nc2ncccn2c1-c1ccc(C(F)(F)F)cc1)C1CC1	3	.	.	-3	.	.	.	.
CCC[C@H]1[C@@H](NC(=O)c2cccc(C(F)(F)F)c2)CC[C@@]23CCCN2C(=O)CCC[C@@H]13	2	.	.	6	.	.	.	.
C/C(=C\C(=O)c1cccnc1)Nc1ccc(O)cc1	44*	1	3	11	2.3	9	6	-2
Cc1cc(NC(=O)COC(=O)c2ccc([N+](=O)[O-])cc2Cl)no1	98*	.	0	-4	.	.	-5	-7
Cc1cc(-c2nnn(CCCOC(C)(C)C)c2C)ccc1-c1cn(CCCOC(C)(C)C)nn1	17*	.	.	-4	.	.	5	6
COc1ccc(C(=O)N/N=C/c2ccc(OC)c(COc3ccc(F)cc3)c2)cc1	-10	.	0	-1	.	.	.	.
Cc1ccc(-c2cc(C(=O)NN=Cc3cccc(OCc4ccccc4)c3)[nH]n2)cc1C	20*	.	.	-6	.	.	8	16*
CC(=O)Nc1ccc(S(=O)(=O)NCc2ccc3c(c2)cc(C)n3C)cc1	62*	0	8	-1	-1.6	0	-6	-9
NS(=O)(=O)c1ccc(CCNC(=O)CSc2ccc(Cl)cc2Cl)cc1	1	.	2	3	0.97	.	.	.
Cc1cc(NC(=O)c2cccc([N+](=O)[O-])c2)n(-c2ccccc2)n1	2	0	0	9	0.02	2	.	.
CN(CC(=O)N1CCc2ccccc21)S(=O)(=O)c1cccs1	16*	0	0	-5	1.1	3	1	-4
CN(Cc1ccccc1)S(=O)(=O)c1cccc(C(=O)OCc2cccc([N+](=O)[O-])c2)c1	-4	.	.	2	.	.	.	.
CCCCN1CCN(C(=O)C2CCCN(C(=O)c3ccc4c(c3)NC(=O)CS4)C2)CC1 (centres undefined)	-11	.	.	-5	.	.	.	.
NC(=O)c1ccsc1NC(=O)COC(=O)COc1ccccc1F	5	0	0	1	0.05	25	.	.
COc1ccccc1NC(=O)OC[C@@H]1CSCCS(=O)(=O)N1	-8	.	.	6	.	.	.	.
O=C(CCS(=O)(=O)c1ccc(Cl)cc1)N1CCN(c2ccc(F)cc2)CC1	18*	.	0	0	.	.	6	-4
O=C(c1ccccc1)N1CCSC1=S	7	0	1	0	0.22	0	.	.
O=C(Cn1nnc(-c2ccccc2F)n1)Nc1ccc(F)cc1F	16*	.	.	3	.	.	-3	-4
COc1ccc(NC(=O)c2oc3ccccc3c2NC(=O)COc2ccccc2OC)c(OC)c1	18*	-2	2	5	0.14	-2	4	3
O=C1C2CC=C(Cl)CC2C(=O)N1CCCCCCN1C(=O)C2CC=C(Cl)CC2C1=O (centres undefined)	-1	0	0	-1	.	1	.	.
Cc1cc2cc(CNC(=O)c3cccc([N+](=O)[O-])c3)ccc2n1C	53*	1	0	6	0.45	22	-3	-7
CN(Cc1ccccc1)Cc1c[nH]c2ccccc12	17*	0	0	6	-0.33	0	-2	-17
CN1/C(=C\C=C2/SC(=S)NC2=O)C(C)(C)c2ccccc21	70*	0	0	-107	.	0	-95	57*
SMILES	Tn6 DDE FP	ABCB1 block	GRK2 aptamer HTS	Tn7 DDE FP	Insulin prom up	ABCG2 block	DDE Tn6 FP ctr	DDE Tn6 confirm
Cc1ccc(C(=O)N2CCCC(C(F)(F)F)C2)cc1S(=O)(=O)N1CCCCC1 (centres undefined)	16*	.	1	-4	.	.	2	-8
Cc1ccc(C(=O)NN2C(=O)/C(=C/c3cn(C)c4ccccc34)SC2=S)cc1	-2	-1	7	-4	.	-14	.	.
Cc1ccc(C(=O)n2cnc3ccccc32)cc1C	16*	.	0	0	.	.	4	3
COC(=O)c1cccc(N2C(=O)C[C@](Sc3ccc(OC)cc3)(C(=O)N3CCOCC3)[C@H]2c2ccc(OC)cc2)c1	-2	.	.	5	.	.	.	.
CCCCNC(=O)CCC(=O)Nc1ccc2nc(N3CCCCC3)cc(C)c2c1	16*	1	3	5	-0.37	11	4	3
CCn1nnnc1SCC(=O)Nc1nc(C)c(C)s1	16*	0	4	3	-0.11	3	3	2
Cc1ccc(-n2c(SCC(=O)Nc3ccc(S(=O)(=O)Nc4cc(C)nc(C)n4)cc3)nnc2-c2ccc(C(C)(C)C)cc2)cc1	1	.	.	-4	.	.	.	.
Nc1nnc(CCC2CCCCC2)s1	17*	0	2	-1	.	3	4	2
CC(C)CCn1c(=O)c2ccccc2n2c(CN3CCOCC3)nnc12	16*	1	0	-2	-1.2	6	1	0
CCOc1ccc(CCNC(=O)c2cc3sccc3n2CC)cc1OC	3	.	.	4	.	.	.	.
CC(C)C[C@H]1COc2cccc(F)c2S(=O)(=O)N1Cc1cn(Cc2ccc(F)cc2)nn1	4	.	.	-5	.	.	.	.
Cc1ccccc1C(=O)N1CCC(C(=O)Nc2ccc(F)cc2)CC1	15*	0	1	1	-0.2	1	4	-9
O=C(OCC#CCSc1nnc(-c2ccccc2Cl)o1)c1ccc(F)cc1	-2	.	.	5	.	.	.	.
CCN1CCN(c2ncnc3c2oc2nc(C(C)C)c4c(c23)CCC4)CC1	.	.	.	.	-1.2	.	.	.
Cc1ccc(C(=O)N2[C@@H]3CN(C)C(=O)[C@@]2(Cc2ccccc2)[C@H]2C(=O)N(C)C(=O)[C@@H]32)cc1	16*	.	.	8	.	.	-3	-3
COc1ccc(CN2C/C(=C/c3ccc(C)cc3)N3C(=O)C[C@@H](c4ccccc4)N=C23)c(OC)c1	-4	.	.	2	.	.	.	.
COc1ccc(NC(=O)Cn2cnc3c(cnn3-c3ccc(C)c(C)c3)c2=O)c(OC)c1	16*	0	0	2	-0.15	28	6	-8
CCCCN1C(=O)N2Cc3ccccc3C2CS1(=O)=O (centres undefined)	1	.	.	-1	.	.	.	.
Cc1ccc(-c2[nH]nc(N)c2N=Nc2cccc(Cl)c2C)cc1	17*	0	.	6	0.53	0	5	0
COc1nc(OC)nc(N2CCC(C(=O)N(C)Cc3ccco3)CC2)n1	7	.	.	2	.	.	.	.
C[C@H](O)[C@@H]1CN2CCc3c([nH]c4c(-c5ccc6c(c5)OCO6)cccc34)[C@@H]2C[C@@H]1N(C)C(=O)Nc1ccccc1	0	.	.	-5	.	.	.	.

Source: PubChem BioAssay (several laboratories)
